{
  "source": "ChEMBL document CHEMBL1138915",
  "about": "“Pharmacophore based receptor modeling: the case of adenosine A3 receptor antagonists. An approach to the optimization of protein models” (J Med Chem, 2006)",
  "type_in_all_cases": "cell-based",
  "key": {"Adenosine receptor A3": {"target": "T1, Adenosine receptor A3 (Homo sapiens, UniProt P0DMS8)", "T1 sequence (P0DMS8 whole entry)": "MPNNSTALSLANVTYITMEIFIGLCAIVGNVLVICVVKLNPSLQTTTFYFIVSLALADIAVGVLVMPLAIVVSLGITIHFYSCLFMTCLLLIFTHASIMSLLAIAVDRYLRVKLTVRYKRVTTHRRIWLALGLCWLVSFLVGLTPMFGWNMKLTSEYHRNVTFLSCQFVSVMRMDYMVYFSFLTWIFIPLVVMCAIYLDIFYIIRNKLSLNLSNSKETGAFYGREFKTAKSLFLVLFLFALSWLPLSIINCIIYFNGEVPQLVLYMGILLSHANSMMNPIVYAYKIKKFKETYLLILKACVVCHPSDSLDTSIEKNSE", "assay": "Displacement of [3H]MRE 3008F20 from human adenosine A3 receptor expressed in CHO cells"}, "[1]": {"target": "T2, Adenosine receptor A1 (Homo sapiens) (UniProt P30542)", "T2 sequence (whole entry)": "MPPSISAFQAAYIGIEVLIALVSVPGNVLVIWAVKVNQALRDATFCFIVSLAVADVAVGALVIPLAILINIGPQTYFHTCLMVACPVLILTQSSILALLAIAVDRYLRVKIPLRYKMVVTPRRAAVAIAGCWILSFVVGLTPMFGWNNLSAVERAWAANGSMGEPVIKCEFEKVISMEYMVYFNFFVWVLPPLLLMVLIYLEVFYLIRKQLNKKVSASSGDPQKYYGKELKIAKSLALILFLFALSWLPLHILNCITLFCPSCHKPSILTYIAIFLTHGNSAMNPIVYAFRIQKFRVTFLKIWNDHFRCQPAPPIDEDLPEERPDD", "assay": "(§1) Displacement of [3H]DPCPX from human adenosine A1 receptor expressed in CHO cells", "design": "concentration or dose not given beside the values", "settings": "concentration not given here", "in_short": "(§2)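 Membranes from transfected CHO cells (50 µg protein/assay) in 50 mM Tris-HCl pH 7.4, incubated 120 min at 25 °C with 1 nM radioligand and at least six to eight test concentrations. Nonspecific binding with 10 µM CHA. Filtration on GF/B filters and scintillation counting. Ki from IC50 by Cheng-Prusoff, nonlinear least-squares fitting.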"}, "Adenosine receptor A1": {"target": "T3, Adenosine receptor A1 (Homo sapiens, UniProt P30542)", "T3 sequence (P30542 whole entry)": "T2 sequence (whole entry)", "assay": "as §1", "in_short": "as §2"}, "Adenosine receptor A2a": {"target": "Adenosine receptor A2a (Homo sapiens, UniProt P29274)", "sequence (P29274 whole entry)": "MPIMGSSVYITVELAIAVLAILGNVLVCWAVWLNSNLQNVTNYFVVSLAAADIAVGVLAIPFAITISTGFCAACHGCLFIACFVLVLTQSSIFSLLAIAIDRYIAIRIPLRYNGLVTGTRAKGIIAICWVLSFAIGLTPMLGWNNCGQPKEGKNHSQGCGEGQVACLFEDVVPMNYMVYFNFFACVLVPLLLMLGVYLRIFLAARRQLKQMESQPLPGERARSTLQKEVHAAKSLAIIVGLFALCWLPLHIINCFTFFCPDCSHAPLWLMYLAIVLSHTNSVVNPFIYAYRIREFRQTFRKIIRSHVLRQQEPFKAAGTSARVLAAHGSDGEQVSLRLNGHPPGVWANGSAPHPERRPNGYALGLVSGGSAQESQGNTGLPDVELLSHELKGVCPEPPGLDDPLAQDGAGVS", "assay": "Displacement of [3H]ZM241385 from human adenosine A2A receptor expressed in CHO cells", "settings": "for inhibition: concentration not given here", "in_short": "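CHO-derived membranes (50 µg protein/assay) in 50 mM Tris-HCl, 10 mM MgCl2, pH 7.4, competed with at least six to eight compound concentrations for 60 min at 25 °C. Nonspecific binding defined by 1 µM ZM 241385. Bound ligand collected on GF/B filters and counted. Ki derived from IC50 via Cheng-Prusoff.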"}, "[2]": {"target": "T4, Adenosine receptor A2b (Homo sapiens) (UniProt P29275)", "T4 sequence (whole entry)": "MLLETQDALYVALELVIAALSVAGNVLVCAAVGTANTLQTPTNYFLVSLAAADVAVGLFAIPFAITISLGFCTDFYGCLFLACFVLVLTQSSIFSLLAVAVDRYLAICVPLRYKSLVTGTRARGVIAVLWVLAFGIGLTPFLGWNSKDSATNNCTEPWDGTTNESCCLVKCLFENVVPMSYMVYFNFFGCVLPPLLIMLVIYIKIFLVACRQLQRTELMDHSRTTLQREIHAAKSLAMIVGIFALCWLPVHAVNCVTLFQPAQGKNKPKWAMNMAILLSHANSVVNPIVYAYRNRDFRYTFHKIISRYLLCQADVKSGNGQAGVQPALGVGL", "assay": "(§3) Displacement of [3H]MRE 2029F20 from human adenosine A2B receptor expressed in CHO cells", "design": "concentration or dose not given beside the values", "settings": "concentration not given here", "in_short": "(§4)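 Run 60 min at 25 °C in 50 mM Tris-HCl, 10 mM MgCl2, 1 mM EDTA, 0.1 mM benzamidine, pH 7.4, with 2 IU/mL adenosine deaminase, 40 nM radioligand and CHO membranes (20 µg protein/assay). At least six to eight test concentrations. Nonspecific binding with 100 µM NECA. Filtration and counting, Ki by Cheng-Prusoff.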"}, "Adenosine receptor A2b": {"target": "T5, Adenosine receptor A2b (Homo sapiens, UniProt P29275)", "T5 sequence (P29275 whole entry)": "T4 sequence (whole entry)", "assay": "as §3", "in_short": "as §4"}},
  "data": [
    {"compound": "CCCOC(=O)c1c(-c2ccccc2)nc(CC)c(C(=O)OCC)c1CC", "values": [
      {"measurement": "Ki", "setting": "Adenosine receptor A3", "value": 8.3, "unit": "nM"}
    ]},
    {"compound": "CCOC(=O)c1c(-c2ccccc2)nc(C)c(C(=O)SCC)c1C", "values": [
      {"measurement": "Ki", "setting": "Adenosine receptor A3", "value": 20, "unit": "nM"}
    ]},
    {"compound": "O=C(Nc1ccccc1)Nc1ncnc2ccccc12", "values": [
      {"measurement": "Ki", "setting": "Adenosine receptor A3; cho", "value": 1200, "unit": "nM"}
    ]},
    {"compound": "CCn1cc2c(nc(NC(=O)Nc3ccc(F)cc3)n3nc(-c4ccco4)nc23)n1", "values": [
      {"measurement": "Ki", "setting": "Adenosine receptor A3", "value": 0.86, "unit": "nM"}
    ]},
    {"compound": "CCn1cc2c(nc(NC(=O)Nc3ccccc3OC)n3nc(-c4ccco4)nc23)n1", "values": [
      {"measurement": "Ki", "setting": "Adenosine receptor A3", "value": 0.56, "unit": "nM"}
    ]},
    {"compound": "O=C(Nc1ccncc1)Nc1nc2nn(CCCOCc3ccccc3)cc2c2nc(-c3ccco3)nn12", "values": [
      {"measurement": "Ki", "setting": "Adenosine receptor A3", "value": 14, "unit": "nM"},
      {"measurement": "inhibition", "setting": "[1]", "value": 74, "unit": "%"},
      {"measurement": "Ki", "setting": "Adenosine receptor A1", "value": "> 1000", "unit": "nM"},
      {"measurement": "Ki", "setting": "Adenosine receptor A2a", "value": "> 1000", "unit": "nM"},
      {"measurement": "inhibition", "setting": "Adenosine receptor A2a", "value": 89, "unit": "%"},
      {"measurement": "inhibition", "setting": "[2]", "value": 66, "unit": "%"},
      {"measurement": "Ki", "setting": "Adenosine receptor A2b", "value": "> 1000", "unit": "nM"}
    ]},
    {"compound": "CCCOC(=O)c1c(CC)nc(-c2cccc(Cl)c2)c(C(=O)OCCC)c1CC", "values": [
      {"measurement": "Ki", "setting": "Adenosine receptor A3", "value": 7.9, "unit": "nM"}
    ]},
    {"compound": "Cc1cccnc1-c1nc(NC(=O)Nc2ccccc2)c2ccccc2n1", "values": [
      {"measurement": "Ki", "setting": "Adenosine receptor A3", "value": 260, "unit": "nM"}
    ]},
    {"compound": "CCOC(=O)c1c(-c2ccccc2)nc(CC)c(C(=O)SCC)c1CC", "values": [
      {"measurement": "Ki", "setting": "Adenosine receptor A3", "value": 13.4, "unit": "nM"}
    ]},
    {"compound": "CCCOC(=O)c1c(-c2ccccc2)nc(CC)c(C(=O)OCC)c1CCC", "values": [
      {"measurement": "Ki", "setting": "Adenosine receptor A3", "value": 19, "unit": "nM"}
    ]},
    {"compound": "O=C(Nc1cccnc1)Nc1nc2nn(CCO)cc2c2nc(-c3ccco3)nn12", "values": [
      {"measurement": "Ki", "setting": "Adenosine receptor A3", "value": 34, "unit": "nM"},
      {"measurement": "inhibition", "setting": "[1]", "value": 92, "unit": "%"},
      {"measurement": "Ki", "setting": "Adenosine receptor A1", "value": "> 1000", "unit": "nM"},
      {"measurement": "Ki", "setting": "Adenosine receptor A2a", "value": "> 1000", "unit": "nM"},
      {"measurement": "inhibition", "setting": "Adenosine receptor A2a", "value": 93, "unit": "%"},
      {"measurement": "inhibition", "setting": "[2]", "value": 99, "unit": "%"},
      {"measurement": "Ki", "setting": "Adenosine receptor A2b", "value": "> 1000", "unit": "nM"}
    ]},
    {"compound": "O=C(Nc1ccncc1)Nc1nc2nn(CCOCc3ccccc3)cc2c2nc(-c3ccco3)nn12", "values": [
      {"measurement": "Ki", "setting": "Adenosine receptor A3", "value": 27, "unit": "nM"},
      {"measurement": "inhibition", "setting": "[1]", "value": 71, "unit": "%"},
      {"measurement": "Ki", "setting": "Adenosine receptor A1", "value": "> 1000", "unit": "nM"},
      {"measurement": "Ki", "setting": "Adenosine receptor A2a", "value": "> 1000", "unit": "nM"},
      {"measurement": "inhibition", "setting": "Adenosine receptor A2a", "value": 97, "unit": "%"},
      {"measurement": "inhibition", "setting": "[2]", "value": 65, "unit": "%"},
      {"measurement": "Ki", "setting": "Adenosine receptor A2b", "value": "> 1000", "unit": "nM"}
    ]},
    {"compound": "O=C(Nc1ccncc1)Nc1nc2nn(CCCO)cc2c2nc(-c3ccco3)nn12", "values": [
      {"measurement": "Ki", "setting": "Adenosine receptor A3", "value": 2, "unit": "nM"},
      {"measurement": "Ki", "setting": "Adenosine receptor A1", "value": 350, "unit": "nM"},
      {"measurement": "Ki", "setting": "Adenosine receptor A2a", "value": "> 1000", "unit": "nM"},
      {"measurement": "inhibition", "setting": "Adenosine receptor A2a", "value": 95, "unit": "%"},
      {"measurement": "inhibition", "setting": "[2]", "value": 73, "unit": "%"},
      {"measurement": "Ki", "setting": "Adenosine receptor A2b", "value": "> 1000", "unit": "nM"}
    ]},
    {"compound": "O=C(Nc1ccncc1)Nc1nc2nn(CCO)cc2c2nc(-c3ccco3)nn12", "values": [
      {"measurement": "Ki", "setting": "Adenosine receptor A3", "value": 5.1, "unit": "nM"},
      {"measurement": "inhibition", "setting": "[1]", "value": 74, "unit": "%"},
      {"measurement": "Ki", "setting": "Adenosine receptor A1", "value": "> 1000", "unit": "nM"},
      {"measurement": "Ki", "setting": "Adenosine receptor A2a", "value": "> 1000", "unit": "nM"},
      {"measurement": "inhibition", "setting": "Adenosine receptor A2a", "value": 96, "unit": "%"},
      {"measurement": "inhibition", "setting": "[2]", "value": 71, "unit": "%"},
      {"measurement": "Ki", "setting": "Adenosine receptor A2b", "value": "> 1000", "unit": "nM"}
    ]},
    {"compound": "CCCc1c(C(=O)SCC)c(C)nc(-c2ccccc2)c1C(=O)OCC", "values": [
      {"measurement": "Ki", "setting": "Adenosine receptor A3", "value": 194, "unit": "nM"}
    ]},
    {"compound": "CCn1cc2c(n1)N=C(NC(=O)Nc1ccc(C)cc1)N1N=C(c3ccco3)NC21", "note": "(stereo unspecified)", "values": [
      {"measurement": "Ki", "setting": "Adenosine receptor A3", "value": 0.14, "unit": "nM"}
    ]},
    {"compound": "O=C(Nc1cccnc1)Nc1nc2nn(CCOCc3ccccc3)cc2c2nc(-c3ccco3)nn12", "values": [
      {"measurement": "Ki", "setting": "Adenosine receptor A3", "value": 9, "unit": "nM"},
      {"measurement": "inhibition", "setting": "[1]", "value": 85, "unit": "%"},
      {"measurement": "Ki", "setting": "Adenosine receptor A1", "value": "> 1000", "unit": "nM"},
      {"measurement": "Ki", "setting": "Adenosine receptor A2a", "value": "> 1000", "unit": "nM"},
      {"measurement": "inhibition", "setting": "Adenosine receptor A2a", "value": 82, "unit": "%"},
      {"measurement": "inhibition", "setting": "[2]", "value": 58, "unit": "%"},
      {"measurement": "Ki", "setting": "Adenosine receptor A2b", "value": "> 1000", "unit": "nM"}
    ]},
    {"compound": "CCOC(=O)c1c(C)nc(-c2ccccc2)c(C(=O)OCC)c1CC", "values": [
      {"measurement": "Ki", "setting": "Adenosine receptor A3", "value": 180, "unit": "nM"}
    ]},
    {"compound": "CCOC(=O)c1c(CC)nc(-c2ccccc2)c(C(=O)OCC)c1CC", "values": [
      {"measurement": "Ki", "setting": "Adenosine receptor A3", "value": 120, "unit": "nM"}
    ]},
    {"compound": "CCCOC(=O)c1c(C)nc(-c2ccccc2)c(C(=O)OCC)c1C", "values": [
      {"measurement": "Ki", "setting": "Adenosine receptor A3", "value": 210, "unit": "nM"}
    ]},
    {"compound": "CCOC(=O)c1c(CC)c(C(=O)OCC)c(-c2ccccc2)[n+](C)c1C", "values": [
      {"measurement": "Ki", "setting": "Adenosine receptor A3", "value": 380, "unit": "nM"}
    ]}
  ]
}
